Assay outcomes from PubChem BioAssay.
HEK293 NFkB inh: inhibitors of the PMA/ionomycin-induced NF-kB reporter in HEK293 cells | HEK-293 NF-kB luciferase reporter, luminescence | inhibition, % at 3 µM | 62,000 tested, 0.21% active | AID 465;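 active means inhibition above the mean of all tested compounds plus 3 SD, cut at about 40% in these data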
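Timing: 1 h pretreatment, 16 h stimulation, 37 °C; system: HEK-293 cells with stable firefly luciferase reporter driven by four HIV NF-kB elements; doses: 3 µM once, 0.30% DMSO; measured by: luciferase luminescence; control set: DMSO and 10 µM reference inhibitor; repeats: single test; reagent: PMA plus ionomycin mix as NF-kB-activating stimulus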
5HT1a antag: 5-HT1a (human) receptor antagonism; P08908; CHO 5-HT1a Ga15 NFAT-bla reporter, antagonist mode; inhibition, % at 10 µM; 62,000 tested, 0.68% active; AID 612;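 active means inhibition above the mean of all tested compounds plus 3 SD, cut at about 43% in these data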;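 further: receptor stimulated by 5-CT agonist at 100 nM near EC80; beta-lactamase reporter measured by ratiometric fluorescence of a cleavable substrate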
Jurkat tox 60K: cytotoxicity toward Jurkat cells; Jurkat E6.1 viability, ATP luminescence, 48 h; inhibition, % at 4 µM; AID 463; 56,000 tested, 1.2% active;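 active means inhibition above the mean inhibition of all tested compounds plus 3 SD, cut at about 28% in these data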
HTR1E antagonist: 5-HT1E (human) receptor antagonism | 65,000 tested, 0.99% active | inhibition, % at 6 µM | AID 571 | P28566 | CHO 5-HT1E Ga15 NFAT-bla reporter, FRET, antagonist;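 active means inhibition above a set limit, the mean inhibition across every tested compound plus 3 SD, cut at about 29% in these data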;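 further: signal is the 460 over 535 nm emission ratio of beta-lactamase substrate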
Target sequence (P28566 whole entry, looked up): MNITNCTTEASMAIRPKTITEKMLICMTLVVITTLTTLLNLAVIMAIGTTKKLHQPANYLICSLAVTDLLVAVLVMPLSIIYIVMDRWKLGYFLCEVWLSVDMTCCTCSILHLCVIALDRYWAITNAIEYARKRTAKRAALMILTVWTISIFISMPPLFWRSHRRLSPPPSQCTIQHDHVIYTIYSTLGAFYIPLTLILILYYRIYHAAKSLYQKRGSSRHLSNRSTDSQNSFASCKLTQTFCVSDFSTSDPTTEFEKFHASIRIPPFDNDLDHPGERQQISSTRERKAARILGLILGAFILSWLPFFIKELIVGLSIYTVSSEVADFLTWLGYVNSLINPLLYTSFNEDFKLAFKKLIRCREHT
5HT1a ag: 5-HT1a (human) receptor agonism | P08908 | CHO 5-HT1a Ga15 NFAT-bla reporter, FRET ratio; 0% basal, 100% maximal reference agonist | activation, % at 10 µM | 65,000 tested, 0.56% active | AID 567;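 active means activation above the screen-wide mean activation plus 3 SD, cut at about 19% in these data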
5HT1E ag: activates the human 5-HT1E serotonin receptor. 65,000 tested, 0.69% active. AID 574. CHO 5-HT1E Ga15 NFAT-bla reporter, FRET; 0% DMSO wells, 100% control agonist wells. P28566. activation, % at 6 µM;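 active means activation above a set limit, the screen-wide mean activation plus 3 SD, cut at about 8.5% in these data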
Large screens that a line does not name were inactive. Most compounds without a hit are left out; they make up all but 3.3% or so of the library.

COc1ccccc1OCC(O)Cn1c(=N)n(Cc2ccccc2)c2ccccc21 (configuration not stated)	none (no result: Jurkat tox 60K)
Cn1cccc1C(=O)NS(=O)(=O)c1ccccc1Cl	5HT1a ag 25
Nc1nc(CSCc2ccccc2)nc(N2CCOCC2)n1	none
CCc1nnc(NC(=O)CSc2nnc(COc3ccccc3C)o2)s1	5HT1E ag 8.9
Cc1ccc(-c2cnc(N)n2C)cc1C	5HT1E ag 38
CN(C)CCCN1C(=O)C(O)=C(C(=O)c2cccs2)C1c1ccccn1 (configuration not stated)	none
CCOc1ccccc1NC(=O)CCN1CCN(S(=O)(=O)c2ccc(Br)cc2)CC1	none
N#Cc1c(N)oc(-c2ccc3c(c2)OCO3)c1-c1ccc2c(c1)OCO2	none (no result: Jurkat tox 60K)
COc1ccc(C(C)C)cc1S(=O)(=O)NCc1ccccn1	none
COc1cccc(-c2cc(C(F)(F)F)nc(N3CCCCC3)n2)c1	5HT1a ag 99 (no result: Jurkat tox 60K)
CCCCn1nc(NC(=O)c2cccs2)c2cc3cc(OC)ccc3nc21	5HT1a ag 22
COC(=O)C1=CN(CC2CCCO2)C=C(C(=O)OC)C1c1cc(OC)c(OC)c(OC)c1 (configuration not stated)	none (no result: Jurkat tox 60K)
COc1ccc2nc(NC(=O)c3cccc(OCc4c(C)noc4C)c3)sc2c1	Jurkat tox 60K 70
COc1cccc(N(C(=O)CNC(=O)c2ccco2)C(C(=O)NC2CCCCC2)c2ccncc2)c1 (configuration not stated)	none
C=CCn1c(SCc2c(C)noc2C)nnc1C1COc2ccccc2O1 (configuration not stated)	none
COc1ccc2c(c1)c1nnc(SC)nc1n2C	5HT1E ag 17
CCN1CCN(c2ncc(C(=O)Nc3ccccc3C(=O)OC)c3ccccc23)CC1	5HT1E ag 17
CCCNC(=O)c1ccccc1NC(=O)CN(c1ccccc1OCC)S(C)(=O)=O	none
CCSCc1nnc(SCC(=O)Nc2cccc(SC)c2)n1C	none
CN(C)c1ccc(-c2nn3c(-c4ccc(Cl)cc4Cl)nnc3s2)cc1	HTR1E antagonist 37
O=C(NCC1CCCO1)c1ccc2c(=O)n(CCc3ccccc3)c(=O)[nH]c2c1 (configuration not stated)	none (no result: Jurkat tox 60K)
CCN(CC)c1ccc(-c2nn3c(-c4ccccc4OC)nnc3s2)cc1	HEK293 NFkB inh 58, 5HT1a antag 70, Jurkat tox 60K 99, HTR1E antagonist 67
Cc1cccc(N2CCN(C(=O)COc3cc(=O)n(C)c4ccccc34)CC2)c1C	5HT1E ag 13
N#CC1=C(N)Oc2cc(N)ccc2C1C1CC=CCC1 (configuration not stated)	Jurkat tox 60K 56
CCOC(=O)C(C(=O)OCC)c1cc(Br)c2noc3c2c1C(=O)c1ccccc1-3	5HT1a antag 48, HTR1E antagonist 32 (no result: Jurkat tox 60K)
CCc1nnc(NC(=O)CSc2nnc(COc3cccc(C)c3)o2)s1	none
CC(=Nc1ccc2c(c1)nc(CO)n2C)C1=C(O)CC(C)(C)CC1=O	none
CC1(C)Cc2noc(N)c2C(C)(C)N1O	none
Clc1ccc2[nH]c3c(NCC4CCCO4)ncnc3c2c1 (configuration not stated)	HTR1E antagonist 32
COc1ccccc1C(=O)n1nc(-c2ccccc2)nc1NCc1ccco1	5HT1a antag 44
CCN(C(=O)c1cc2cccc(OC)c2oc1=O)c1ccccc1	none
CC1=C(C(=O)OC2CCCCC2)C(c2ccco2)C2=C(CC(C)(C)CC2=O)N1 (configuration not stated)	HTR1E antagonist 44
CCOC(=O)/N=C(/NC(=O)Nc1ccc(C(=O)OCC)cc1)OC	5HT1E ag 9.3
Cc1nn(Cc2ccc(Cl)cc2)c(C)c1NC(=O)C1CC=CCC1C(=O)O (configuration not stated)	none
COc1ccc(Nc2nc(Nc3ccc(OC)cc3)nc(-n3[nH]c(=O)c(C)c3C)n2)cc1	5HT1a ag 34, 5HT1E ag 15 (no result: HEK293 NFkB inh, 5HT1a antag, Jurkat tox 60K)
COc1ccc(C(=O)OCCNC(=O)c2c(Cl)nc3ccccn23)cc1	HTR1E antagonist 35
COc1cccc(OC)c1-c1nn2c(-c3cc(-c4ccccc4)n[nH]3)nnc2s1	Jurkat tox 60K 66
OCCN(Cc1ccccc1)Cc1ccc(F)c(F)c1	none
Cn1c(SC2=CS(=O)(=O)c3ccccc32)nc2ccccc21	5HT1a antag 74, Jurkat tox 60K 73, HTR1E antagonist 50
CCOc1ccccc1C(=O)Nc1nnc(C(C)C)s1	HTR1E antagonist 33
Cn1c(=O)n(CCN2CCOCC2)c(=O)c2c1nc1n2CCN1c1ccccc1	none
CCc1nnc(NC(=O)CSc2nnc(COc3ccccc3)n2-c2ccc(C)cc2)s1	none
Cc1nnc(Sc2nc3c(c(=O)[nH]c(=O)n3C)n2Cc2ccccc2Cl)s1	none
CCc1nnc(NC(=O)CSc2nnc(-c3ccccc3O)n2-c2ccc(C)cc2C)s1	Jurkat tox 60K 80
Cc1nn(-c2ccccc2)c2sc(C(=O)OCc3nnc(-c4ccccc4)o3)cc12	none (no result: Jurkat tox 60K)
Cc1cccnc1NCc1ccc(O)c2ncccc12	HTR1E antagonist 51
Fc1ccccc1COc1cccc(/C=N/n2cnnc2)c1	none
Cc1ccc(-c2csc3nnc(SCC(=O)Nc4cccc(C)n4)n23)cc1	none
O=c1c2c3c(sc2nc2sc(CN4CCOCC4)cn12)CCCC3	none
CCNc1nc(SCc2ccccc2)nc(N2CCOCC2)n1	HTR1E antagonist 36
Cn1c(-c2ccc(Cl)cc2)cnc1N	none
COc1ccc(N2C(=O)CC(Sc3nnc(-c4ccccc4)o3)C2=O)cc1 (configuration not stated)	5HT1a antag 47
NC(=O)CC1NC(=O)c2ccccc21 (configuration not stated)	none
CC(C)NC(=O)c1cnc(N2CCN(c3ccccn3)CC2)c2ccccc12	none
CCSc1nnc(NC(=O)c2cccc(OCc3c(C)noc3C)c2)s1	none (no result: Jurkat tox 60K)
Cc1ccc(OCC(O)Cn2c(=N)n(CCN3CCOCC3)c3ccccc32)cc1 (configuration not stated)	none
Cc1onc(-c2c(F)cccc2Cl)c1C(=O)Nc1ccc(S(=O)(=O)Nc2ncccn2)cc1	none
CC(=O)Nc1nc(C)nc(-c2ccccc2)c1C(C)=O	none
COc1ccc(Cl)cc1S(=O)(=O)n1cnc2ccccc21	Jurkat tox 60K 53
CCn1c(CNc2ccc(F)cc2)nnc1SCC(=O)Nc1ccc(OC)cc1OC	none
O=C1CC(Sc2nnc(-c3ccccc3O)o2)C(=O)N1c1ccccc1 (configuration not stated)	none
